In ChEMBL document CHEMBL5712071, “BET bromodomain protein inhibition is a therapeutic option for medulloblastoma” (Oncotarget, 2013):
The source made the active and inactive calls. The calls are words filed in the database; no cut-off is given here.

What was measured:
[1] = system: Daoy; experiment: Induction of apoptosis in human Daoy cells assessed as increase in population of cells in sub-G1 phase at 500 nM incubated for 72 hrs by flow cytometry; assay type: functional, cell-based
Summary of the method: (§1)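 Cells were cultured with 500 nM JQ1 or DMSO control, trypsinised and washed 3 times in PBS. DNA was stained with propidium iodide for 15 min and DNA content analysed by flow cytometry to give G1 and sub-G1 fractions.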

[2] = system: UW228; experiment: Anti-proliferative activity against human UW228 cells assessed as reduction in cell viability incubated for 120 hrs by MTT assay; assay type: functional, cell-based; settings: UW228, 120 h
Summary of the method: (§2)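 Cells seeded in triplicate at 2 × 10^3 per well and allowed to adhere for 24h. JQ1 was given as serial dilutions in full medium, 1nM-6µM, from a 10 mM DMSO stock. Viability was read by MTT at each time point and IC50 derived from dose-response curves. Culture media were RPMI 1640/10% FCS for HD-MB3 (plus 1% NEAA), ONS-76, Daoy and UW-228, and EMEM/10% FCS for D-283 and D-341.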

[3] = system: D283 Med; experiment: Induction of apoptosis in human D283 cells assessed as increase in population of cells in G1 phase at 500 nM incubated for 72 hrs by flow cytometry; assay type: functional, cell-based; summary of the method: as §1
[4] = system: Daoy; experiment: Induction of apoptosis in human Daoy cells assessed as increase in population of cells in G1 phase at 500 nM incubated for 72 hrs by flow cytometry; assay type: functional, cell-based; summary of the method: as §1
[5] = system: HD-MB03; experiment: Induction of apoptosis in female athymic (nu/nu) mouse xenografted with human HD-MB03 cells as increase in expression of cleaved caspase 3 in tumor at 50 mg/kg, ip administered at 0, 12, 24 and 36 hrs over 2-day course by immunohistochemistry; assay type: functional, organism-based
Summary of the method: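 Nu/nu mice bearing subcutaneous HD-MB3 tumours received JQ1 50 mg/kg ip or DMSO at 0, 12, 24 and 36 h and were killed 4 h after the last dose, 3 tumours per group. Formalin-fixed 5µm sections underwent pH 6.0 antigen retrieval for 20 min at 100°C, then cleaved caspase 3 immunostaining (1:200) with quantification of positive cells.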

[6] = system: HD-MB03; experiment: Induction of senescence in human HD-MB03 cells assessed as increase in population of cells in G1 phase at 500 nM incubated for 72 hrs by fluorometric SA-beta-gal activity assay; assay type: functional, cell-based
Summary of the method: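 Senescence read as fluorometric SA-β-gal activity. Cells seeded 2 × 10^3 per well in triplicate and allowed 24h to adhere, then exposed to 500 nM JQ1 or DMSO control for 72h. Assayed per kit protocol. Experiments repeated at least 3 times.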

[7] = target: Bromodomain-containing protein 4 (Homo sapiens) (UniProt O60885); settings: HD-MB03, dose 500.0 nM, time 6-24 hrs
[8] = system: UW228; experiment: Anti-proliferative activity against human UW228 cells assessed as reduction in cell viability incubated for 48 hrs by MTT assay; assay type: functional, cell-based; settings: UW228, 48 h; summary of the method: as §2
[9] = system: D283 Med; experiment: Anti-proliferative activity against human D283 cells assessed as reduction in cell viability incubated for 72 hrs by MTT assay; assay type: functional, cell-based; summary of the method: as §2
[10] = target: Bromodomain-containing protein 4 (Homo sapiens) (UniProt O60885); settings: HD-MB03, dose 500.0 nM, time 72.0 hrs
[11] = system: ONS-76; experiment: Induction of apoptosis in human ONS-76 cells assessed as increase in population of cells in sub-G1 phase at 500 nM incubated for 72 hrs by ELISA; assay type: functional, cell-based
Summary of the method: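 Cell death ELISA on ONS-76 or UW-228 cells seeded 2 × 10^3 per well in triplicate and allowed 24h to adhere. Treated with 500 nM JQ1 or DMSO for 72h, then apoptotic cell death measured by Cell Death Detection ELISA per kit protocol. Experiments repeated at least 3 times.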

[12] = system: UW228; experiment: Antiproliferative activity against human UW228 cells at 500 nM incubated for 72 hrs by BrdU ELISA method; assay type: functional, cell-based
Summary of the method: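 Cells seeded in triplicate at 2 × 10^3 per well with 24h adherence, then treated with 500 nM JQ1 or DMSO control for 72h. Proliferation was measured by BrdU incorporation ELISA. Experiments were run independently at least 3 times.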

[13] = system: HD-MB03; experiment: Anti-proliferative activity against human HD-MB03 cells assessed as reduction in cell viability incubated for 120 hrs by MTT assay; assay type: functional, cell-based; settings: HD-MB03, 120 h; summary of the method: as §2
[14] = system: HD-MB03; experiment: Induction of apoptosis in human HD-MB03 cells assessed as increase in population of cells in sub-G1 phase at 500 nM incubated for 72 hrs by flow cytometry; assay type: functional, cell-based
Summary of the method: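 PI flow cytometry: cells seeded in triplicate, adhered 24h, then exposed to 500 nM JQ1 or DMSO control (methods give 48h culture, legend gives 72h). Harvested by trypsin, washed 3 times in PBS, stained with propidium iodide 15 min, DNA content read by flow cytometry. Sub-G1 fraction taken as apoptotic. Experiments repeated at least 3 times.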

[15] = system: HD-MB03; experiment: Induction of apoptosis in human HD-MB03 cells assessed as increase in population of cells in G1 phase at 500 nM incubated for 72 hrs by ELISA; assay type: functional, cell-based
[16] = target: Bromodomain-containing protein 4 (Homo sapiens) (UniProt O60885); settings: D283 Med, dose 500.0 nM, time 72.0 hrs
[17] = system: D283 Med; experiment: Induction of apoptosis in human D283 cells assessed as increase in population of cells in sub-G1 phase at 500 nM incubated for 72 hrs by flow cytometry; assay type: functional, cell-based; summary of the method: as §1
[18] = system: HD-MB03; experiment: Induction of apoptosis in human HD-MB03 cells assessed as increase in population of cells in G1 phase at 500 nM incubated for 72 hrs by flow cytometry; assay type: functional, cell-based; summary of the method: as §1
[19] = system: ONS-76; experiment: Induction of apoptosis in human ONS-76 cells assessed as increase in population of cells in G1 phase at 500 nM incubated for 72 hrs by flow cytometry; assay type: functional, cell-based
[20] = system: UW228; experiment: Induction of apoptosis in human UW228 cells assessed as increase in population of cells in G1 phase at 500 nM incubated for 72 hrs by ELISA; assay type: functional, cell-based
[21] = system: D341 cell line; experiment: Anti-proliferative activity against human D341 cells assessed as reduction in cell viability incubated for 120 hrs by MTT assay; assay type: functional, cell-based; settings: D341, 120 h; summary of the method: as §2
[22] = target: Bromodomain-containing protein 4 (Homo sapiens) (UniProt O60885); settings: D341 cell line, dose 500.0 nM, time 72.0 hrs
[23] = target: Bromodomain-containing protein 4 (Homo sapiens) (UniProt O60885); settings: ONS-76, dose 500.0 nM, time 72.0 hrs
[24] = system: ONS-76; experiment: Induction of apoptosis in human ONS-76 cells assessed as increase in population of cells in G1 phase at 500 nM incubated for 72 hrs by ELISA; assay type: functional, cell-based
[25] = system: UW228; experiment: Anti-proliferative activity against human UW228 cells assessed as reduction in cell viability incubated for 96 hrs by MTT assay; assay type: functional, cell-based; settings: UW228, 96 h; summary of the method: as §2
[26] = system: HD-MB03; experiment: Anti-proliferative activity against human HD-MB03 cells assessed as reduction in cell viability incubated for 48 hrs by MTT assay; assay type: functional, cell-based; settings: HD-MB03, 48 h; summary of the method: as §2

Cc1sc2c(c1C)C(c1ccc(Cl)cc1)=N[C@@H](CC(=O)OC(C)(C)C)c1nnc(C)n1-2
Activity [1]: Active | IC50 [2]: 897 nM | Activity [3]: Active | Activity [4]: Active | Activity [5]: Active | Activity [6]: Active | inhibition [7]: Active | IC50 [8]: > 1000 nM | IC50 [9]: 477 nM | inhibition [10]: Active | Activity [11]: Active | Activity [12]: Active | IC50 [13]: 153 nM | Activity [14]: Active | Activity [15]: Active | inhibition [16]: Active | Activity [17]: Active | Activity [18]: Active | Activity [19]: Active | Activity [20]: Active | IC50 [21]: 269 nM | inhibition [22]: Active | inhibition [23]: Active | Activity [24]: Active | IC50 [25]: > 1000 nM | IC50 [26]: 364 nM
